What was measured:
[1] = tested on: non-cirrhotic, non-alcoholic steatohepatitis patients; conditions: cited from earlier work
[2] = tested on: C57BL/6J mice fed AMLN diet; test: sub-chronic dosing in C57Bl/6J AMLN NASH model; type: in vivo, mouse; conditions: for weight loss from baseline: Cotadutide 10, Liraglutide 40 nmol/kg SC, OCA 70 μmol/kg PO, QD 6 weeks; for food intake within the first 4 days: same doses; for animals with reduced fibrosis / animals with reduced fibrosis (number of group): n=12; for mice in which NAS was reduced: vehicle controls 8%
Procedure, shortened: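 Male C57BL/6J mice, about 6 weeks old, were fed AMLN diet for 29 weeks (chow controls) before dosing for 6 weeks, n=12/group. Dosing: peptides SC once daily just before lights off; OCA oral. Every mouse got both an SC vehicle (phosphate/propylene glycol/PS-80, pH 7.5) and an oral vehicle (0.5% CMC). Body weight was recorded daily. ipGTT on day 28 after 4 h fast (1.5 g/kg glucose). Terminal blood and liver collected on day 42.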

[3] = tested on: DIO GLP-1R knock-out (KO) mice; test: two-week treatment of DIO GLP-1R KO mice; type: in vivo, mouse
Procedure, shortened: (§1)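 Mice were made obese on diet for 8 weeks, then moved to 45% high-fat diet for 2 weeks. Body weight was tracked as % change, with cumulative food intake over days 1–4. Blood and tissues were taken 20 h after the final dose.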

[4] = tested on: primary murine hepatocytes; test: de novo lipogenesis, 3H-acetate lipid incorporation; type: cell-based, mouse; conditions: 100 nM; vs vehicle-treated controls
Procedure, shortened: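 Primary murine hepatocytes treated ex vivo with test compound at 100 nM. De novo lipogenesis was measured as ³H-acetate incorporation into lipid: lipids were extracted, and ³H in the lower phase was counted by scintillation. Values are relative to vehicle-treated controls. n=3–6 per treatment, n=9 vehicle.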

[5] = tested on: primary human hepatocytes from normal or NASH donors; test: PPARGC1A mRNA in primary human hepatocytes; type: cell-based; conditions: 100 nM, 4 h; healthy and NASH donors
Procedure, shortened: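 Primary hepatocytes from normal or NASH human donors, exposed to test compound at 100 nM for 4 h; PPARGC1A transcript measured. n=3 biologically independent samples per group.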

[6] = tested on: C57BL6J diet-induced NASH model; test: six-week treatment of NASH C57Bl6/J mice; type: in vivo, mouse
[7] = tested on: primary mouse hepatocytes; test: mitochondrial oxygen consumption; type: cell-based
Procedure, shortened: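 Seahorse XFe96 run on primary mouse hepatocytes at 7500 cells/well, recovered overnight, then treated 4 h with 100 nM test compound. Assay medium: DMEM with 5 mM glucose, 4 mM L-glutamine, 2 mM pyruvate, pH 7.4; 30 min CO₂-free preincubation. Stress test used 1 μM oligomycin, 0.5 μM FCCP and 5 μM antimycin A. Basal and maximal OCR normalized to citrate synthase activity. n=3; substrate oxidation n=2.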

[8] = serum peptide content by GLP-1R and GcgR cAMP bioassay; type: in vivo, mouse; conditions: 10 nmol/kg SC QD 7 d
Procedure, shortened: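 On day 7 they got a final dose and serum was taken at 0, 2, 6 or 16 h (n=4/timepoint). Apparent serum peptide concentration was estimated from cAMP accumulation in CHO K1 cells stably expressing human GLP1R or GcgR, by potency comparison.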

[9] = tested on: DIO C57Bl/6J Wild-type (WT) mice; test: two-week treatment of DIO GLP-1R WT mice; type: in vivo, mouse
Procedure, shortened: as §1

[10] = tested on: primary mouse hepatocytes; test: mRNA levels in primary mouse hepatocytes; type: cell-based; conditions: 1, 10, 100 nM, 4h
Procedure, shortened: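 Primary mouse hepatocytes were exposed to test compound at 1, 10 or 100 nM for 4 h, and G6pc, Pck1 and Ppargc1a mRNA were measured. For Ppargc1a, the 100 nM condition was also combined with PKA inhibitor H89 at 10 μM. For G6pc and Pck1, it was combined with H89 at 2.5, 5 or 10 μM. n=3 biologically independent samples; one-way ANOVA with Dunnett post-hoc.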

C57Bl/6J DIO male mice = test: hyperglycemic clamp and stable isotope infusions in DIO C57Bl6J; type: in vivo, mouse
Procedure, shortened: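 Twenty-week-old male C57Bl/6J DIO mice were kept on a shifted light cycle (lights on midnight to noon). Arterial and venous catheters were placed 5 days before a hyperglycemic clamp with […] glucose and water tracing.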

ob/ob AMLN NASH mice = test: sub-chronic dosing in ob/ob AMLN NASH model; type: in vivo, mouse
[11] = tested on: C57Bl/6J diet induced obese (DIO) male mice; test: time course study in DIO C57Bl/6J mice, 7 days dosing; type: in vivo, mouse
Procedure, shortened: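 On day 7 they were euthanized at time 0, or at 2, 6 or 16 h after a final dose (n=4/group/timepoint). Body weight was tracked as % change from baseline; blood glucose was measured.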

[12] = tested on: mouse primary hepatocytes; test: mitophagosomes by live cell confocal microscopy; type: cell-based; conditions: 100 nM, 2h
Procedure, shortened: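 Primary mouse hepatocytes were kept 1 h at 37°C/5% CO2, then 4 h in fresh isolation medium, then moved to serum-free low-glucose DMEM (10 mM lactate, 2 mM glutamine, 5 mM HEPES, 10 nM dexamethasone). Cells were used 18–24 h post-plating and given 100 nM test compound for 2 h. Live cells were stained with Mitotracker green plus Lysotracker deep red and imaged by confocal microscopy. Mitophagosomes were scored as Lysotracker puncta containing Mitotracker signal.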

CC[C@H]1[C@@H](O)[C@@H]2[C@H](CC[C@]3(C)[C@@H]([C@H](C)CCC(=O)O)CC[C@@H]23)[C@@]2(C)CC[C@@H](O)C[C@@H]12 [OCA, Obeticholic acid, reference compound]
patients with a reduction in NAS ([1]; placebo 12%): 20% | patients with reduction in fibrosis stage ([1]; placebo 17%): 35% | weight loss from baseline [2]: ~ 3% | plasma insulin at 15 min during the GTT ([2]; after 4 weeks of dosing): no effect | food intake within the first 4 days [2]: no effect | animals with reduced fibrosis ([2]; terminal vs pre-study biopsy): 8.3% | animals with reduced fibrosis (number of group) ([2]; terminal vs pre-study biopsy): 1/12 | liver mass ([2]; terminal, vs vehicle): only reducing liver mass | mice in which NAS was reduced [2]: 75% | steatosis and inflammation scores and overall NAS, responders ([2]; vs vehicle): significantly more animals with lower steatosis and inflammation scores and overall NAS

Cotadutide
body weight ([3]; 10 nmol/kg SC QD 14 d (Liraglutide+g1437 5+5 nmol/kg)): not observed | food intake ([3]; first 4 days of dosing): but not in KO mice | de novo lipid synthesis [4]: reduce de novo lipid synthesis | PPARGC1A transcript levels [5]: significantly increased | body weight ([6]; 10 nmol/kg SC QD 42 d): reduced body weight similarly to Liraglutide+g1437, but more than either Liraglutide or g1437 alone | glucose excursion in pyruvate tolerance test ([6]; day 14, pyruvate 2g/kg): lower glucose excursion | plasma alanine aminotransferase (ALT) ([6]; end of study): significantly reduced | hepatic glycogen ([6]; terminal): elevated only with Cotadutide treatment | liver triglycerides ([6]; terminal): reduced | fasted insulin ([6]; vs vehicle, Liraglutide and Liraglutide+g1437): lower | weight loss from baseline [2]: ~ 8% | glucose tolerance (ipGTT) ([2]; after 4 weeks of dosing): significantly improved by Cotadutide more so than Liraglutide or OCA | plasma insulin at 15 min during the GTT ([2]; after 4 weeks of dosing): increased | food intake within the first 4 days [2]: reduced food intake | hepatic glycogen ([2]; terminal): increase in hepatic glycogen | animals with worsened fibrosis ([2]; terminal vs pre-study biopsy): no animals had worsened fibrosis | animals with reduced fibrosis ([2]; terminal vs pre-study biopsy): 25% | animals with reduced fibrosis (number of group) ([2]; terminal vs pre-study biopsy): 3/12 | liver mass ([2]; terminal, vs vehicle): unchanged liver mass | plasma ALT ([2]; terminal, vs vehicle): reduced ALT levels | mice in which NAS was reduced [2]: 83% | steatosis and inflammation scores and overall NAS, responders ([2]; vs vehicle): significantly more animals with lower steatosis and inflammation scores and overall NAS | fuel preference ([7]; ex vivo treatment): no effect | basal and maximal respiration rates ([7]; healthy mouse primary hepatocytes, 100 nM, 4h): increased basal and maximal respiration rates | basal and maximal respiratory rates (OCR) ([7]; hepatocytes from ob/ob NASH mice, 100 nM, 4h ex vivo): restored | serum concentration at 16h [8]: undetectable | time of highest serum concentration ([8]; sampled 0, 2, 6, 16 h after final dose): highest at 2h and 6h | body weight ([9]; 10 nmol/kg SC QD 14 d (Liraglutide+g1437 5+5 nmol/kg), vs vehicle): significantly reduced | liver lipid content ([9]; 10 nmol/kg SC QD 14 d, terminal): to a greater degree than Liraglutide alone | food intake ([9]; 10 nmol/kg SC QD, first 4 days of dosing): significantly reduced | fasting glucose ([9]; 10 nmol/kg SC QD, vs vehicle): lowered | G6pc and Pck1 mRNA [10]: induced | Ppargc1a mRNA [10]: equally increased | de novo lipogenesis during the clamp (palmitate and glyceride synthesis) (C57Bl/6J DIO male mice; 10 nmol/kg SC QD 7 d): reduced | glycogen synthesis stimulated by hyperglycemia (C57Bl/6J DIO male mice; 10 nmol/kg SC QD 7 d): intact | hepatic (endogenous) glucose production during hyperglycemia (C57Bl/6J DIO male mice; 10 nmol/kg SC QD 7 d): suppressed | core hepatic glycogen (C57Bl/6J DIO male mice; 10 nmol/kg SC QD 7 d, fasted): lower core glycogen levels | basal glucose production (C57Bl/6J DIO male mice; fasted, basal state): increased basal glucose production | weight loss from baseline (ob/ob AMLN NASH mice; Cotadutide 30 nmol/kg, Liraglutide 40 nmol/kg SC QD 6 weeks): 7-8% | plasma C3M and P4NP7S (ob/ob AMLN NASH mice; ELISA): only reduced in Cotadutide-treated mice | resolution of fibrosis, mice (ob/ob AMLN NASH mice; n=7): resolved in all but one | lowering of collagen staining (Col1a1) (ob/ob AMLN NASH mice; not statistically significant): ~ 17% | hepatic transcript levels of Col1a1, Col3a1, Timp1, Ccl2, and Cd68 (ob/ob AMLN NASH mice; relative to AMLN vehicle): significantly reduced | hepatic transcript levels of Mmp9, Il-1b and Tnf (ob/ob AMLN NASH mice; relative to AMLN vehicle): uniquely reducing | CD68 scoring (immune cell infiltration) (ob/ob AMLN NASH mice; terminal): only reduced by Cotadutide treatment | NAS (ob/ob AMLN NASH mice; terminal): reduced | fibrosis stage (ob/ob AMLN NASH mice; terminal): improved only by Cotadutide treatment | hepatic lipid content (ob/ob AMLN NASH mice; terminal): more significant reduction in hepatic lipid content compared to Liraglutide and diet-switch | liver mass (ob/ob AMLN NASH mice; terminal): similarly reduced | liver αSMA, PSR and hydroxyproline (ob/ob AMLN NASH mice; terminal): lowered | plasma ALT (ob/ob AMLN NASH mice; terminal): lowered | hepatic Ppargc1a mRNA (ob/ob AMLN NASH mice; terminal, about 16h post last dose): restored mRNA levels to those of LFD control | hepatic DAGs and ceramides (ob/ob AMLN NASH mice; vs vehicle): only Cotadutide additionally reduced DAGs and ceramides | liver glycogen ([11]; 0-16 h after final dose): rapidly depleted by 6h post Cotadutide but rebounded to normal at 16h | body weight ([11]; 10 nmol/kg SC QD 7 d, vs vehicle): significant weight loss | blood glucose ([11]; smaller study vehicle vs Cotadutide, 2h and 6h post dose): significantly lowered | mitochondrial number [12]: without altering mitochondrial number | mitophagosomes (mitochondria within lysosomes) ([12]; vs vehicle): Increased number

CCCCCCCCCCCCCCCC(=O)N[C@@H](CCC(=O)NCCCC[C@H](NC(=O)[C@H](C)NC(=O)[C@H](C)NC(=O)[C@H](CCC(N)=O)NC(=O)CNC(=O)[C@H](CCC(=O)O)NC(=O)[C@H](CC(C)C)NC(=O)[C@H](Cc1ccc(O)cc1)NC(=O)[C@H](CO)NC(=O)[C@H](CO)NC(=O)[C@@H](NC(=O)[C@H](CC(=O)O)NC(=O)[C@H](CO)NC(=O)[C@@H](NC(=O)[C@H](Cc1ccccc1)NC(=O)[C@@H](NC(=O)CNC(=O)[C@H](CCC(=O)O)NC(=O)[C@H](C)NC(=O)[C@@H](N)Cc1cnc[nH]1)[C@@H](C)O)[C@@H](C)O)C(C)C)C(=O)N[C@@H](CCC(=O)O)C(=O)N[C@@H](Cc1ccccc1)C(=O)N[C@H](C(=O)N[C@@H](C)C(=O)N[C@@H](Cc1c[nH]c2ccccc12)C(=O)N[C@@H](CC(C)C)C(=O)N[C@H](C(=O)N[C@@H](CCCNC(=N)N)C(=O)NCC(=O)N[C@@H](CCCNC(=N)N)C(=O)NCC(=O)O)C(C)C)[C@@H](C)CC)C(=O)O [Liraglutide, reference compound]
pharmacokinetics compared with Cotadutide, in words [8]: longer bioavailability
